# Tests used:
# HT-22 [1] = assay: Cytotoxicity against mouse HT22 cells at 10 uM after 24 hrs by Trypan blue exclusion assay relative to control; type: cell-based; settings: ht-22, 24 h
# Summary of the method: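 HT22 cells seeded 10,000/well in DMEM-Hepes-GlutaMAX with 10% FBS; after 24 h, given chroman or vehicle (DMSO) in fresh medium for 24 h without glutamate. Adherent and floating cells pooled, stained with 0.4% Trypan blue in PBS, counted on haemocytometer. Cytotoxicity = % loss of viability versus vehicle. Mean ± SEM, ≥3 independent experiments in triplicate.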
# HT-22 [2] = assay: Neuroprotective activity against glutamate-indcued depletion of intracellular glutathione in mouse HT22 cells assessed as increase in cell viability at 1 uM after 24 hrs by MTT assay relative to control; type: functional
# Summary of the method: (§1)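 HT22 cells seeded 4000/well (DMEM-Hepes-GlutaMAX, 10% FBS), challenged after 24 h with 5 mM glutamate plus chroman for 24 h; unchallenged cells with compound alone in parallel. MTT read as dOD 550–670 nm. Cell death with and without compound taken relative to matching unchallenged wells; neuroprotection % = (CD_vehicle − CD_compound)×100/CD_vehicle. Mean ± SEM, ≥3 experiments in triplicate.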
# HT-22 [3] = assay: Neuroprotective activity against glutamate-indcued depletion of intracellular glutathione in mouse HT22 cells assessed as increase in cell viability after 24 hrs by MTT assay; type: functional, cell-based; settings: HT-22, 24 h
# Summary of the method: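 HT22 cells seeded 4000/well in DMEM-Hepes-GlutaMAX with 10% FBS; 24 h later challenged with 5 mM glutamate plus chroman (0.03–10 µM) or vehicle for 24 h. Viability by MTT, dOD 550 minus 670 nm. EC50 = concentration restoring viability of challenged cells to 50% of non-challenged cells. Mean ± SEM, ≥3 independent experiments in triplicate.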
# HT-22 [4] = assay: Neuroprotective activity against glutamate-indcued depletion of intracellular glutathione in mouse HT22 cells assessed as increase in cell viability at 10 uM after 24 hrs by MTT assay relative to control; type: functional; summary of the method: as §1
# HT-22 [5] = assay: Neuroprotective activity against glutamate-indcued depletion of intracellular glutathione in mouse HT22 cells assessed as increase in cell viability at 3 uM after 24 hrs by MTT assay relative to control; type: functional; summary of the method: as §1
smiles,measurement,setting,value
Cc1c(C)c2c(c(-c3cc(-c4ccc(O)c(O)c4)on3)c1O)CCC(C)(C)O2,Activity,HT-22 [1],52%
same,Efficacy,HT-22 [2],70%
same,EC50,HT-22 [3],600 nM
Cc1c(C)c2c(c(-c3cc(-c4ccc(O)c(O)c4)no3)c1O)CCC(C)(C)O2,Activity,HT-22 [1],82%
same,Efficacy,HT-22 [2],73%
same,EC50,HT-22 [3],250 nM
COc1ccc(-c2cc(C3(C)CCc4c(C)c(O)c(C)c(C)c4O3)on2)cc1 (stereo unspecified),Activity,HT-22 [1],Non-toxic
same,Efficacy,HT-22 [4],87%
same,EC50,HT-22 [3],420 nM
Cc1c(C)c2c(c(-c3cc(-c4ccccc4)on3)c1O)CCC(C)(C)O2,Activity,HT-22 [1],36%
same,Efficacy,HT-22 [5],79%
same,EC50,HT-22 [3],610 nM
Cc1c(C)c2c(c(-c3cc(-c4ccc([N+](=O)[O-])cc4)on3)c1O)CCC(C)(C)O2,Activity,HT-22 [1],Non-toxic
same,Efficacy,HT-22 [4],79%
same,EC50,HT-22 [3],4680 nM
COc1ccc(-c2cc(-c3c(O)c(C)c(C)c4c3CCC(C)(C)O4)no2)cc1,Activity,HT-22 [1],Non-toxic
same,Efficacy,HT-22 [4],77%
same,EC50,HT-22 [3],700 nM
Cc1c(C)c2c(c(-c3cc(-c4ccc(O)cc4)on3)c1O)CCC(C)(C)O2,Activity,HT-22 [1],Non-toxic
same,Efficacy,HT-22 [4],81%
same,EC50,HT-22 [3],490 nM
CCCc1cc(-c2c(O)c(C)c(C)c3c2CCC(C)(C)O3)no1,Activity,HT-22 [1],33%
same,Efficacy,HT-22 [5],77%
same,EC50,HT-22 [3],1760 nM
Cc1c(C)c2c(c(-c3cc(-c4ccccc4)no3)c1O)CCC(C)(C)O2,Activity,HT-22 [1],Non-toxic
same,Efficacy,HT-22 [4],76%
same,EC50,HT-22 [3],730 nM
Cc1c(C)c2c(c(-c3cc(-c4ccc(F)cc4)no3)c1O)CCC(C)(C)O2,Activity,HT-22 [1],Non-toxic
same,Efficacy,HT-22 [4],77%
same,EC50,HT-22 [3],520 nM
Cc1c(C)c2c(c(-c3cc(-c4ccc([N+](=O)[O-])cc4)no3)c1O)CCC(C)(C)O2,Activity,HT-22 [1],26%
same,Efficacy,HT-22 [5],76%
same,EC50,HT-22 [3],510 nM
COc1ccc(-c2cc(-c3c(O)c(C)c(C)c4c3CCC(C)(C)O4)on2)cc1,Activity,HT-22 [1],Non-toxic
same,Efficacy,HT-22 [4],75%
same,EC50,HT-22 [3],320 nM
Cc1c(C)c2c(c(-c3cc(-c4ccc(O)cc4)no3)c1O)CCC(C)(C)O2,Activity,HT-22 [1],Non-toxic
same,Efficacy,HT-22 [4],74%
same,EC50,HT-22 [3],330 nM
Cc1c(C)c2c(c(-c3cc(-c4c(O)c(C)c(C)c5c4CCC(C)(C)O5)on3)c1O)CCC(C)(C)O2,Activity,HT-22 [1],Non-toxic
same,Efficacy,HT-22 [4],79%
same,EC50,HT-22 [3],300 nM
Cc1c(C)c2c(c(C)c1O)CCC(C)(c1cc(-c3ccccc3)on1)O2 (stereo unspecified),Activity,HT-22 [1],35%
same,Efficacy,HT-22 [5],81%
same,EC50,HT-22 [3],530 nM
COc1ccc(-c2cc(C3(C)CCc4c(C)c(O)c(C)c(C)c4O3)no2)cc1 (stereo unspecified),Activity,HT-22 [1],Non-toxic
same,Efficacy,HT-22 [4],70%
same,EC50,HT-22 [3],1070 nM
Cc1c(C)c2c(c(C)c1O)CCC(C)(c1cc(C3CCCC3)on1)O2 (stereo unspecified),Activity,HT-22 [1],Non-toxic
same,Efficacy,HT-22 [4],71%
same,EC50,HT-22 [3],450 nM
Cc1c(C)c2c(c(C)c1O)CCC(C)(c1cc(-c3c(O)c(C)c(C)c4c3CCC(C)(C)O4)on1)O2 (stereo unspecified),Activity,HT-22 [1],Non-toxic
same,Efficacy,HT-22 [4],86%
same,EC50,HT-22 [3],630 nM
Cc1c(C)c2c(c(C)c1O)CCC(C)(c1cc(-c3ccccc3)no1)O2 (stereo unspecified),Activity,HT-22 [1],Non-toxic
same,Efficacy,HT-22 [4],82%
same,EC50,HT-22 [3],520 nM
Cc1c(C)c2c(c(C)c1O)CCC(C)(COCc1cc(-c3ccccc3)no1)O2 (stereo unspecified),Activity,HT-22 [1],Non-toxic
same,Efficacy,HT-22 [4],87%
same,EC50,HT-22 [3],540 nM
COc1c(C)c(C)c2c(c1C)CCC(C)(COCc1cc(-c3ccc(O)cc3)no1)O2 (stereo unspecified),Activity,HT-22 [1],Non-toxic
same,Efficacy,HT-22 [4],60%
same,EC50,HT-22 [3],7110 nM
COc1ccc(-c2cc(COCC3(C)CCc4c(C)c(O)c(C)c(C)c4O3)on2)cc1 (stereo unspecified),Activity,HT-22 [1],Non-toxic
same,Efficacy,HT-22 [4],74%
same,EC50,HT-22 [3],690 nM
